4 compounds from ChEMBL document CHEMBL3817737, “Structure-Based Identification of Novel Ligands Targeting Multiple Sites within a Chemokine-G-Protein-Coupled-Receptor Interface” (J Med Chem, 2016) can be followed below.

Assay [1] concerns the target T1, Stromal cell-derived factor 1 (Homo sapiens, UniProt P48061). In words: Binding affinity to His6-SUMO fusion tagged wild type human [U-15N]CXCL12 expressed in Escherichia coli assessed as induction of chemical shift perturbations to residues at I4/I6 binding site by 2D 1H-15N HMQC NMR spectroscopy. In short, it runs like this: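 [U-15N]-CXCL12 WT was made as a His6SUMO fusion in E. coli (Terrific Broth, 1 mM IPTG) and taken from inclusion bodies by Ni-NTA. Combined CSP = ((5ΔδH)2+(ΔδN)2)0.5. Kd came from single-site quadratic fits of the most-perturbed residues, fitted individually and averaged (±SD).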

The target of assay [2] is T1, Stromal cell-derived factor 1. In words: Binding affinity to His6-SUMO fusion tagged wild type human [U-15N]CXCL12 expressed in Escherichia coli by 2D 1H-15N HMQC NMR spectroscopy.
Assay [3] addresses Stromal cell-derived factor 1 (Homo sapiens, UniProt P48061, A65C/L36C).

T1 sequence (P48061 whole entry, the tested form may be a part): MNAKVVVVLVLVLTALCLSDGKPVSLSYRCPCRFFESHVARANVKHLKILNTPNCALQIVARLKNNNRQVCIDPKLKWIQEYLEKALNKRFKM
Sequence of Stromal cell-derived factor 1 (Homo sapiens, UniProt P48061, A65C/L36C) (P48061 22-93 L57C/A86C limits assumed): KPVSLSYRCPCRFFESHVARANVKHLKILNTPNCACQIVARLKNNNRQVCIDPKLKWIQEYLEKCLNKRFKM

With `Cc1ccc(NS(=O)(=O)c2ccc(OCC(=O)O)c(C)c2)cc1C`, in assay [1], the Activity was found to be 12.5%.

For the compound `C[C@H](NC(=O)CCn1ccc2c(Cl)cccc21)C(=O)O`, the Kd in assay [2] (read-out: Kd) was 1700 µM. Besides, the Activity in assay [1] is 16.7%.

On to `O=C(O)CC1c2ccccc2CCN1C(=O)Nc1cccc(F)c1` (stereo unspecified), for which the Activity in assay [1] worked out at 12.5%.

With `CC(C)O.CCCOc1ccc(C(Nc2ccc(F)cc2)P(=O)(O)O)cc1` (stereo unspecified), the Kd in assay [3] is 74 µM; in assay [2], “Dose-dependent effect”.
